The subject of this data set is MS2 coat protein. Nature of the data set: apparent Kd, MS2 coat protein; higher = weaker binding; RNA-MaP array; FMN 200 µM where present. The method, boiled down:
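Apparent Kd: the median of filtered binding-curve fits from single clusters. Designs were transcribed on Illumina sequencing-chip clusters by stalled E. coli RNA polymerase and titrated with SNAP-549-labelled MS2 coat protein from 0.7 or 1.5 nM, doubling to 3 µM, in 100 mM Tris-HCl pH 7.5, 80 mM KCl, 4 mM MgCl2, BSA, DTT, yeast tRNA and Tween-20. Each series ran without and then with constant ligand, and green signal was normalised to red-channel RNA signal and control-cluster median Fmax.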

[1] abbreviates: designed as: OFF switch for flavin mononucleotide, no ligand.
The mark [2] stands for this setting: ligand present: flavin mononucleotide, designed as: OFF switch for flavin mononucleotide.
[3] abbreviates: designed as: ON switch for flavin mononucleotide, no ligand.
The mark [4] stands for this setting: ligand present: flavin mononucleotide, designed as: ON switch for flavin mononucleotide.

Broadly, the apparent Kd is a dissociation constant that holds for the conditions of the assay. As for “UUAAGGGACUGAGGAUAUACAUGAAUUAUGUUUGUAGAAGGCAGAUUGUUAGUUUAUUCACUAUACAUGAGGAUCACCCAUGUU”, the “apparent Kd” value is, setting by setting: under setting [1], 25.1 nM; under setting [2], 20.6 nM.

Regarding “CCUCGGUAGACAGGAUAUCCUUACAUGAGGAUCACCCAUGUAGCAAGACAUGGAGAAGGGUCACUGUGGGUAAAAGCGCAUAUC”, the “apparent Kd” value by setting is: under setting [3], 225 nM; under setting [4], 14 nM.

Turning to “GCUAUCGUUGUAGGAUAUGCUUGCCAAAGGCGAGCAGAAGGACAUGAGGAUCACCCAUGUCAGUGGUUGAAGAGAAGAGAUGGC”, the “apparent Kd” value was determined as 27 nM under setting [1] and 61.5 nM under setting [2].

Regarding “UUGGACAUCGUAGGAUAUGUAGGAUAUUCCUACAUGAGGAUCACCCAUGUUGACAUGGAAGAAGGACAGAAGGACGAUGUCCAU”, the “apparent Kd” value by setting is: under setting [3], 207 nM; under setting [4], 4.12 nM.

As for “ACAAAUUACUACCAGACAUGAGGAUCACCCAUGUCUCCACCCAGAAGGGCGACUCUGAGCACAGCGCAGGAUAUGGGUGUUCCA”, the “apparent Kd” value reads like this: under setting [3], 59.8 nM; under setting [4], 13.5 nM.

Turning to “AAUUCACAUGAGGAUCACCCAUGUCAGGAUAUGGUUUCACGUGUUUCGGUGCUUGAGGCCAGAAGGGACAGCUA”, the “apparent Kd” value under setting [1] stood at 67 nM and the “apparent Kd” value under setting [2] amounted to 98.6 nM.

For “GCUUGUGUUGAGGAUAUGCGCCGGCUCGCUGGCGCAGAAGGCGGCACAUGAGGAUCACCCAUGUCAGUUCGCGA”, the “apparent Kd” value reads like this: under setting [1], 27.5 nM; under setting [2], 255 nM.

Turning to “UAGAAGUCAGGAUAUGCAUGGCGGGACUUGCGUCGUGGCGUGCAGAAGGGACAUGAGGAUCACCCAUGUGGAGG”, the “apparent Kd” value under setting [1] is 152 nM and the “apparent Kd” value under setting [2] was 219 nM.

“AAAACAUGAGGAUCACCCAUGUAAAGAUCGGUUGAUGAAGGUGAGGAUAUACAAAACUUUAUGGAGUAGAAGGCACUGGGUUGA”: the “apparent Kd” value under setting [3] came out at 109 nM and the “apparent Kd” value under setting [4] came out at 59.3 nM.

Regarding “UGUCGGAGCAGAGGAUAUUACAUGAGGAUCACCCAUGUAUGAACGAAUAGCUGGAAACAGCAAUGUAAGAAGGCUGCUCCGACA”, the “apparent Kd” value reads like this: under setting [1], 6 nM; under setting [2], 10.4 nM.

“CCUAGAUAGGGAGGAUAUCACGACCAUCCCGGCGAUCCAACUACAUGAGGAUCACCCAUGUGGUGUGAGAAGGCCCAAUAAUAG”: the “apparent Kd” value is, setting by setting: under setting [1], 220 nM; under setting [2], 75.4 nM.

In the case of “AAAAAGUGAGGAUAUACGGUGUGGAGUAGACACAACCAGACGUAGAAGGCACAUGAGGAUCACCCAUGUCCAAA”, the “apparent Kd” value under setting [1] is 24.1 nM and the “apparent Kd” value under setting [2] worked out at 21.4 nM.

Turning to “ACGGCUGUCAGAGGAUAUGGUUACAUGAGGAUCACCCAUGUCAAGGGUCUAAUUAAGUAUAACUACUAGAAGGCUGAUGGCCUA”, the “apparent Kd” value turned out to be 263 nM under setting [1] and 144 nM under setting [2].

As for “UUGUGCUGAGAGAAGGUUCAAACUACAUAUUGCGCACAUGAGGAUCACCCAUGUUGGUGAAUAAGAAAGGAUAUUUUACUGUAU”, the “apparent Kd” value under setting [1] was found to be 244 nM and the “apparent Kd” value under setting [2] amounted to 184 nM.

On to “CUGUGACGGUGCGCAUGUGGACGGAGAAGGCAGACAUGAGGAUCACCCAUGUGAGCCUGCUAUUCUGAGGAUAUCCGUUCGCAC”, for which the “apparent Kd” value is, setting by setting: under setting [1], 31.8 nM; under setting [2], 192 nM.

In the case of “CACCGCGACAAUGCGGUGUCACAUGAGGAUCACCCAUGUUCACAGGAUAUGCGAUAGCCAACGAAGCAGAAGGGUGAUUACUUA”, the “apparent Kd” value by setting is: under setting [3], 32.3 nM; under setting [4], 172 nM.

With “GAUUAACAUGAGGAUCACCCAUGUGAGGAUAUGGACUGGCUCACUUUCCGAUUCCCGUCUAGAAGGCGCAUCUU”, the “apparent Kd” value under setting [1] worked out at 38.3 nM and the “apparent Kd” value under setting [2] worked out at 38.3 nM.

Take “AGGAAGUUAGGAUAUGCUGCUCGUCACUUGCGUGAUGAGUAGCAGAAGGGACAUGAGGAUCACCCAUGUAAAGA”: the “apparent Kd” value under setting [1] was determined as 36.8 nM and the “apparent Kd” value under setting [2] came out at 21.9 nM.

Consider “GGAUGGACCCAGAAGGGCAGAUCCCGAGGAAUUUGAGAUGAGCGGAUAUGUAGGAUAUGGGUGGACAUGAGGAUCACCCAUGUC”, for which the “apparent Kd” value is 176 nM under setting [3] and 42.6 nM under setting [4].

“GCCAACUAAUGAGGAUAUGGCACCUUAUUGGUGCCAGAAGGCAUGUCAAUUGACAUGAGGAUCACCCAUGUAUUAUAGUUGGCG”: the “apparent Kd” value reads like this: under setting [3], 878 nM; under setting [4], 109 nM.

As to “GAUCACUGAGGAUAUACACAGAUACAAAGUAUCUGAGCGUGACAUGAGGAUCACCCAUGUAGAAGGCAGAGGUC”, the “apparent Kd” value was 190 nM under setting [1] and 769 nM under setting [2].

On to “AGGAGGUCAGGAUAUGCAUGGCGGGACUUGCGUCGUGGCGUGCAGAAGGGACAUGAGGAUCACCCAUGUGGAGU”, for which the “apparent Kd” value reads like this: under setting [1], 113 nM; under setting [2], 139 nM.

Regarding “AUGACUCUAGGAUAUUAGCGGGCCUACAUGAGGAUCACCCAUGUCGUGUCGCGGGUAUGCUGAGAAGGAGAGCACA”, the “apparent Kd” value by setting is: under setting [1], 14.2 nM; under setting [2], 17.9 nM.

Regarding “GUAGCAUACCGAGGAUAUUCAUACCGGAAACGGACAUGAGGAUCACCCAUGUGGCGAAAGCCUUAGGAGAAGGCGGAAUGCUAC”, the “apparent Kd” value under setting [3] was found to be 16.4 nM and the “apparent Kd” value under setting [4] was determined as 12.3 nM.

For the sequence “UCCUUAUCGGUCAGGAUAUACACCCGUUUCUCCUUGUAGAAGGGACAUGAGGAUCACCCAUGUACAGUACAUCU”, the “apparent Kd” value is 20.4 nM under setting [1] and 19.1 nM under setting [2].

As to “CGCUAAUUAAUUAUAUUAAUUAUACAGGAUAUGUAACAUGAGGAUCACCCAUGUAUUCAAUGUAAACAGAAGGGUAUAUUAGCG”, the “apparent Kd” value is, setting by setting: under setting [1], 10.7 nM; under setting [2], 16.2 nM.

As to “CGAUAGUGUCGUUAUCCGUAGCGAACAUGAGGAUCACCCAUGUAGGAUAUGUUACUAAACUAGUAACAGAAGGGCGUGAGUCUU”, the “apparent Kd” value amounted to 129 nM under setting [1] and 161 nM under setting [2].

Consider “ACCGAAUGAACAUGAGGAUCACCCAUGUACACGAAAGUGAAUGAGGAUAUCGAUAGCAAAGCUAUCGAGAAGGCAUGGGUCGGU”, for which the “apparent Kd” value runs as follows: under setting [3], 565 nM; under setting [4], 144 nM.

As to “AAAAAACAUGAGGAUCACCCAUGUGAGGAUAUCCAAAAGUUAAAGAAAAAGACGAAAAGGAGAAGGCGCAAAAA”, the “apparent Kd” value runs as follows: under setting [1], 109 nM; under setting [2], 82 nM.

As to “AGUGUCAUCGAGAAGGCCUCAACAUGAGGAUCACCCAUGUUGUUACAUGGGAGGAUAUCGAUGAUACAGCUACGUUUCGUAGCA”, the “apparent Kd” value under setting [3] came out at 1010 nM and the “apparent Kd” value under setting [4] worked out at 137 nM.

With “GUGAUACAUGAGGAUCACCCAUGUCACCUCACACGAGGAUAUCUGUGCAGUACUCAGUACGGAGAAGGCGUGGAAA”, the “apparent Kd” value under setting [3] amounted to 96.7 nM and the “apparent Kd” value under setting [4] came out at 26.4 nM.

For the sequence “CCCUCACAUGAGGAUCACCCAUGUCAGGAUAUCUAGUCAGACAGUAUAGCACUGCUGAAGAGAAGGGACGUAAA”, the “apparent Kd” value by setting is: under setting [1], 16.4 nM; under setting [2], 20 nM.

With “AAAAUGUAAGGAUAUGGCCGGGACCCAGGGUUUGGACCCGGCUAGAAGGUACAUGAGGAUCACCCAUGUAAGAA”, the “apparent Kd” value under setting [1] was found to be 16.4 nM and the “apparent Kd” value under setting [2] came to 23 nM.

On to “GCCUCAUAGUAGAAGGGACUUCGGCUGUUAAGCAUCAUCUCCAUAUCACAUGAGGAUCACCCAUGUCAGGAUAUACUAAGAGGC”, for which the “apparent Kd” value is, setting by setting: under setting [1], 6.95 nM; under setting [2], 14.4 nM.

As to “CAGGUGUUAGGAUAUCGGAGAUCGAGACCGACGGGAUGAGCCGAGAAGGAACAUGAGGAUCACCCAUGUAGGUG”, the “apparent Kd” value came to 575 nM under setting [1] and 247 nM under setting [2].

For the sequence “UGGACCGAGCUGUCGGUUGACUCGAAGGAUAUGACAUGAGGAUCACCCAUGUGGGAUCUAAAUUGUCAGAAGGUUGGUUCUGGG”, the “apparent Kd” value stood at 641 nM under setting [1] and 276 nM under setting [2].

On to “AACCCUACUGAGGAUAUGAAACGGCUAGACGCAUCAGAAGGCAGUACAUGAGGAUCACCCAUGUACCUCCGGGC”, for which the “apparent Kd” value is, setting by setting: under setting [1], 13.3 nM; under setting [2], 20.9 nM.

For “UUCCUACAUGAGGAUCACCCAUGUCAGGAUAUCUCCUCGUCGCCAAUGGGCGACGAAUAGAGAAGGGACAGGAA”, the “apparent Kd” value by setting is: under setting [1], 15 nM; under setting [2], 16.7 nM.

Regarding “GCUAGUAUUGCAGGAUAUUGAGAAUAAUUAUGGCAAGAAGGGCAUAACAUGAGGAUCACCCAUGUAUUCCUUAGUGAUACUAGC”, the “apparent Kd” value under setting [1] stood at 9.07 nM and the “apparent Kd” value under setting [2] turned out to be 8.33 nM.

With “UUACUAUUGGAGAAGGGUCCAUCAUAUAGAAGGACAGGAUAUCCAACAUGAGGAUCACCCAUGUGUCACCCAUAUGAGGAUCAC”, the “apparent Kd” value reads like this: under setting [1], 41.4 nM; under setting [2], 82.2 nM.

“AUAAGUCGAGGAUAUACAAAAUGCUAGCGAAAGCUAGCAUAACAUGAGGAUCACCCAUGUAGAAGGCGACAAUA”: the “apparent Kd” value by setting is: under setting [1], 24.5 nM; under setting [2], 26.1 nM.

Consider “AAAUUGGUAGAGGAUAUCGGAUAGGAUUUACUGCGAGAAGGCUGCACAUGAGGAUCACCCAUGUUCUGUUGGGA”, for which the “apparent Kd” value amounted to 123 nM under setting [1] and 152 nM under setting [2].

On to “UGGUACUAGGGAGGAUAUGGGAAGAUACAUGAGGAUCACCCAUGUUUAAGAAUGCGGAGAGGCAACUAGAAGGCCCUAGUACCU”, for which the “apparent Kd” value was determined as 351 nM under setting [3] and 18.9 nM under setting [4].

As to “UUUAAUUAGUAGAAGGACGGAGAGUAAGAAGUCGUAGGAUAUACAUAAGACAUGAGGAUCACCCAUGUGUGUAUGUUGGGUAGG”, the “apparent Kd” value under setting [1] came out at 6.57 nM and the “apparent Kd” value under setting [2] came to 7.72 nM.

As for “UGAAAUCAUGUAGGAUAUGCAUGGCGAAGCUACGCAGAAGGACAUGAGGAUCACCCAUGUUAUAGCUACCCGUUACGGUGGCAA”, the “apparent Kd” value runs as follows: under setting [1], 135 nM; under setting [2], 155 nM.

For “UCGGCGCGAGGAUAUGCGGCUCCUGCUUCGGGCCGGAGCGUACAUGAGGAUCACCCAUGUAGAAGGCGCGCCGC”, the “apparent Kd” value came out at 12 nM under setting [1] and 13.9 nM under setting [2].

Turning to “CGCCAAUUGGCACAGGAUAUGAGCAUGCUCACAUGAGGAUCACCCAUGUGAUUACCAACGCAAAAUCAGAAGGGUGCCCUCGUCA”, the “apparent Kd” value runs as follows: under setting [3], 147 nM; under setting [4], 97.1 nM.

Take “AAACAUGUCCGAGGAUAUCUGGAAACAUUUUCAAGAGAAGGCGGACAUGAGGAUCACCCAUGUCUCUCCUCAUCAAGUCCAAGU”: the “apparent Kd” value runs as follows: under setting [1], 8.47 nM; under setting [2], 46.2 nM.

These data come from the EternaBench riboswitch data.
